Experimental data as given in ChEMBL document CHEMBL1158082, “Cytotoxic hypothemycin analogues from Hypomyces subiculosus” (J Nat Prod, 2006).

Legend:
Type in all cases: functional, cell-based
[1] = system: SK-OV-3; experiment: Cytotoxicity against human SKOV3 cells
In short: (§1)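 Cells were kept in McCoy's 5A with 10% FBS and 2 mM L-glutamine at 37 °C and 5% CO2. About 4000 cells per well were plated and left to adhere overnight. Compounds from 50 mM DMSO stocks were diluted in medium (dilution series 100 µM to 0.1 pM, before addition) and added in duplicate. After 72 h, viability was read by CellTiter-Glo luminescence at room temperature.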

[2] = system: COLO-829; experiment: Cytotoxicity against human COLO829 cells; in short: as §1
[3] = system: HT-29; experiment: Cytotoxicity against human HT-29 cells; in short: as §1

Compound	IC50 [1] [nM]	IC50 [2] [nM]	IC50 [3] [nM]
COc1cc(O)c2c(c1)[C@H]1O[C@@H]1CCCC(=O)CCC[C@H](C)OC2=O	> 100000	–	–
C[C@H]1C/C=C/[C@@H](O)[C@@H](O)CC[C@H]2O[C@@H]2c2cc(O)cc(O)c2C(=O)O1	> 100000	> 100000	> 100000
C[C@H]1C/C=C\C(=O)[C@@H](O)[C@@H](O)C[C@H]2O[C@@H]2c2cc(O)cc(O)c2C(=O)O1	1800	38	100
COc1cc(O)c2c(c1)[C@H]1O[C@@H]1C[C@H](O)[C@H](O)C(=O)/C=C\C[C@H](C)OC2=O [HYPOTHEMYCIN]	5900	70	150
